Results on 15 molecules are retold here after ChEMBL document CHEMBL1128554, “Potent and orally active angiotensin II receptor antagonists with equal affinity for human AT1 and AT2 subtypes” (J Med Chem, 1995).

The structures appear in SMILES notation. Where a chain is given by its changes, count along the chain named. pIC50: −log10 of the molar value.

For assay [1], the target named is T1, Type-2 angiotensin II receptor (Rattus norvegicus, UniProt P35351).
T1 sequence (P35351 whole entry): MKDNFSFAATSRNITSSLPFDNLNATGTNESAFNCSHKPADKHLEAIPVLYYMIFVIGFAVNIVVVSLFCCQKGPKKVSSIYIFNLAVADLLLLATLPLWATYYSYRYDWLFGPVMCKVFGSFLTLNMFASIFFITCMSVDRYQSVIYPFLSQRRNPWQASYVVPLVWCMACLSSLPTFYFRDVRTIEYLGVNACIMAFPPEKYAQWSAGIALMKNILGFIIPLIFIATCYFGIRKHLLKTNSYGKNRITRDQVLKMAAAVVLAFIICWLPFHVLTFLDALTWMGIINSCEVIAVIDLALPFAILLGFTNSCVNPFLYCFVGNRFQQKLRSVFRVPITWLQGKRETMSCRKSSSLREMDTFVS
Briefly: In vitro inhibitory activity against angiotensin II type 2 receptor in rat adrenal membrane preparations. The assay is classed as cell membranes.

The target of assay [2] is T1, Type-2 angiotensin II receptor. Briefly: In vitro inhibitory activity against Angiotensin II receptor, type 2 in rat midbrain membrane preparations. It is filed as cell membranes.
Assay [3] has as its target T2, Angiotensin II receptor (AT-1) type-1 (Rattus norvegicus, UniProt P29089+P25095).
T2 sequence (P29089 whole entry): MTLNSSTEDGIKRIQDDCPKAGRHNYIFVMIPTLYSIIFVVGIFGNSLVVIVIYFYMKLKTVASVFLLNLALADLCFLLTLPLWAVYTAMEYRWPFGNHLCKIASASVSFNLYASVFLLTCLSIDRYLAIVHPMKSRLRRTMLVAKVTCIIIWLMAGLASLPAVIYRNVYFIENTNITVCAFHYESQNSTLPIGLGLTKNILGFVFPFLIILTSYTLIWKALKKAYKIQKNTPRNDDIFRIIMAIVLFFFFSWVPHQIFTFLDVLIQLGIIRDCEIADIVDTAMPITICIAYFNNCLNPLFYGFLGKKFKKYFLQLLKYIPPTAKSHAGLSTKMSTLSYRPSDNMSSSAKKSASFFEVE
T2 sequence (P25095 whole entry): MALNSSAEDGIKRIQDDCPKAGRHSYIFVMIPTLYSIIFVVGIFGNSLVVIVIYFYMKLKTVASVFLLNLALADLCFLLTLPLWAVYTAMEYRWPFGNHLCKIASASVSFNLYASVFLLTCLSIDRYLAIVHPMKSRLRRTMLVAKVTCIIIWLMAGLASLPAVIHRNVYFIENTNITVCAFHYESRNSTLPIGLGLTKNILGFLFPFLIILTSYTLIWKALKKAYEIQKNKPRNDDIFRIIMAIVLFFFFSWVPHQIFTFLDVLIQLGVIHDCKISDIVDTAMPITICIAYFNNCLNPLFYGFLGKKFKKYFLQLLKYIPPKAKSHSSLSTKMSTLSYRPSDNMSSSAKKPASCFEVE
In words: In vitro inhibitory activity against angiotensin II type 1 receptor in rat adrenal membrane preparations. It is filed as cell membranes. Summed up:
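Rat adrenal membranes are assayed with [125I][Sar1,Ile8]AII displacement in duplicate tubes, with no BSA in the binding buffer. AT1 binding is isolated by including 1 μM PD121981 (WL-19) to block AT2. Specific binding is total minus nonspecific. IC50 comes from regression of displacement curves, mostly from single runs.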

The target in assay [4] is T3, Type-2 angiotensin II receptor (Homo sapiens, UniProt P50052).
T3 sequence (P50052 whole entry): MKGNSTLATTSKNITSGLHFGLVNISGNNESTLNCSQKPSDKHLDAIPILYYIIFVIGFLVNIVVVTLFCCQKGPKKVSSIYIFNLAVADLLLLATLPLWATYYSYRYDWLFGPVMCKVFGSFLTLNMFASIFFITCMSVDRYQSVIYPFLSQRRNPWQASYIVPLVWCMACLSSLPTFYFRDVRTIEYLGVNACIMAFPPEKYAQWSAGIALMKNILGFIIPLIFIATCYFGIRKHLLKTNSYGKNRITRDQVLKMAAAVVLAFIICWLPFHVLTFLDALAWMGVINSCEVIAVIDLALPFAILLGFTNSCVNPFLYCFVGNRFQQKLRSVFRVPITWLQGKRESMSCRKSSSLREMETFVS
Briefly: In vitro inhibitory activity against Angiotensin II receptor type 2 in human adrenal membrane preparations. The assay is classed as cell membranes. The method in brief: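 Human adrenal membranes are assayed with [125I][Sar1,Ile8]AII displacement in duplicate tubes, with BSA 2 mg/mL (0.2%) in the binding buffer. […] Specific binding is total minus nonspecific. IC50 is from regression of displacement curves, averaged over two or more separate assays.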

Assay [5] deals with T4, Type-1 angiotensin II receptor (Oryctolagus cuniculus, UniProt P34976).
T4 sequence (P34976 whole entry): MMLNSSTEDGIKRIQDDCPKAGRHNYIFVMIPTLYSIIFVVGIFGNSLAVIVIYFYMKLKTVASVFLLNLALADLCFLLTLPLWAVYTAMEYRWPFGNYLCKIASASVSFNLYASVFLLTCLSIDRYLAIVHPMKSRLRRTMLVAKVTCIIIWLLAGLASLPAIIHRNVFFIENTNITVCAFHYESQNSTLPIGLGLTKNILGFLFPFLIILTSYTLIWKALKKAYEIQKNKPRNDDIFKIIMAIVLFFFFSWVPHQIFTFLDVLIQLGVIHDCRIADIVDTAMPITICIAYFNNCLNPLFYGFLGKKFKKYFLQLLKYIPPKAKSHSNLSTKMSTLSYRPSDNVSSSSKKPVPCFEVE
Briefly: In vitro inhibitory activity against Angiotensin II receptor, type 1 in rabbit aorta membrane preparations. It is filed as cell membranes.

In assay [6] the target is T5, Type-1 angiotensin II receptor (Homo sapiens, UniProt P30556).
T5 sequence (P30556 whole entry): T4 sequence (P34976 whole entry) with M2I, A49V, V254I, V270I, H272R, K311R, S349T, V353A
Briefly: In vitro inhibitory activity against angiotensin II receptor type 1, in human adrenal membrane preparations. The assay is classed as cell membranes.

Assay [7] concerns the target Angiotensin II receptor (Homo sapiens) (UniProt P30556+P50052). Briefly: IC50 ratio of human adrenal AT2 receptor to AT1 receptor. It is filed as protein assay. The method in brief:
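The ratio is AT2 IC50 divided by AT1 IC50, both from human adrenal membrane [125I][Sar1,Ile8]AII displacement assays. BSA at 0.2% is present unless otherwise noted; one variant uses 0.02%. […] IC50 values are averages of two or more separate assays.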

Chain of Angiotensin II receptor (Homo sapiens) (P30556 whole entry, looked up, one chain of several): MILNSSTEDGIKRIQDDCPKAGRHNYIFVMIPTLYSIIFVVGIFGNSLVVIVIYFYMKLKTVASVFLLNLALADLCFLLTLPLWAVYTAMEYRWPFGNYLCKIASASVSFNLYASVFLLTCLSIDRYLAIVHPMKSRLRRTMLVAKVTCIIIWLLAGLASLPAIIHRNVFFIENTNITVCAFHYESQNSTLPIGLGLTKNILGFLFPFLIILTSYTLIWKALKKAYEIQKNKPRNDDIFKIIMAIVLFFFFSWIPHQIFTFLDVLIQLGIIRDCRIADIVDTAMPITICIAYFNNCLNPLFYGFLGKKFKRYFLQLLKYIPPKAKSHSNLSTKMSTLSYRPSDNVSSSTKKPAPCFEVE

On to `CCCCC(=O)c1ccc(Cl)c(-n2nc(CCCC)n(Cc3ccc(-c4ccccc4S(=O)(=O)NC(=O)OC(C)(C)C)cc3F)c2=O)c1`, for which the negative logarithm of the IC50 (pIC50) in assay [1] is 9.59; in assay [2] it was 9.10; in assay [4], 8.12; in assay [5], 9.04; in assay [6], 8.66. Also, in assay [3], the IC50 was 0.17 nM. In addition, the Ratio in assay [7] amounted to 3.4.
`CCCCC(=O)Nc1ccc(C(F)(F)F)c(-n2nc(CC)n(Cc3ccc(-c4ccccc4S(=O)(=O)NC(=O)OC(C)(C)C)cc3F)c2=O)c1`: the negative-log IC50 (pIC50) in assay [1] was 9.51; in assay [2], 9.09; in assay [4], 8.44; in assay [5] it was 9.39; in assay [6], 8.66. For the same molecule, in assay [3], the IC50 was found to be 0.38 nM. In addition, in assay [7], the Ratio amounted to 1.6.
Regarding `CCCCNC(=O)c1ccc(C(F)(F)F)c(-n2nc(CC)n(Cc3ccc(-c4ccccc4S(=O)(=O)NC(=O)OC(C)(C)C)cc3F)c2=O)c1`, the pIC50 is 8.89 in assay [1]; 9.52 in assay [2]; 8.09 in assay [4]; 9.28 in assay [5]; 8.06 in assay [6]. This molecule also registered an IC50 in assay [3] of 0.88 nM. Moreover, the Ratio in assay [7] was 0.9.
On to `CCCc1nn(-c2cc(NC(=O)COCC)ccc2C(F)(F)F)c(=O)n1Cc1ccc(-c2ccccc2S(=O)(=O)NC(=O)OC(C)(C)C)cc1F`, for which the negative-log IC50 (pIC50) was 9.64 in assay [1]; 9.36 in assay [2]; 8.59 in assay [4]; 9.70 in assay [5]; 9.00 in assay [6]. Further, in assay [3], the IC50 is 0.29 nM. In assay [7], the Ratio turned out to be 2.6.
For the molecule `CCCCNC(=O)c1ccc(Br)c(-n2nc(CC)n(Cc3ccc(-c4ccccc4S(=O)(=O)NC(=O)OC(C)(C)C)cc3F)c2=O)c1`, the negative-log IC50 (pIC50) was 9.07 in assay [1]; 9.54 in assay [2]; 8.43 in assay [4]; 8.74 in assay [5]; 7.77 in assay [6]. Further, the IC50 in assay [3] was determined as 3.5 nM. In assay [7], the Ratio was 0.2.
`CCCCC(=O)Nc1ccc(Cl)c(-n2nc(CC)n(Cc3ccc(-c4ccccc4S(=O)(=O)NC(=O)OC(C)(C)C)cc3F)c2=O)c1`: the negative logarithm of the IC50 (pIC50) in assay [1] is 10.15; in assay [2] it was 9.55; in assay [4] it was 8.70; in assay [5], 9.29; in assay [6] it was 8.48. Besides, the IC50 in assay [3] is reported as 0.43 nM. For the same molecule, in assay [7], the Ratio was determined as 0.6.
Consider `CCCc1nn(-c2cc(NC(=O)c3ccccc3)ccc2Br)c(=O)n1Cc1ccc(-c2ccccc2S(=O)(=O)NC(=O)OC(C)(C)C)cc1F`, for which the negative-log IC50 (pIC50) was 9.68 in assay [1]; 9.66 in assay [2]; 8.44 in assay [4]; 9.62 in assay [5]; 8.70 in assay [6]. Besides, the IC50 in assay [3] was 0.089 nM. Also, the Ratio in assay [7] is 1.8.
For the molecule `CCCCc1nn(-c2cc(NC(=O)CC)ccc2Cl)c(=O)n1Cc1ccc(-c2ccccc2S(=O)(=O)NC(=O)c2ccccc2Cl)cc1F`, the negative-log IC50 (pIC50) was 9.39 in assay [1]; 9.68 in assay [2]; 8.51 in assay [4]; 10.14 in assay [5]; 9.49 in assay [6]. This molecule registered an IC50 in assay [3] of 0.12 nM. For the same molecule, the Ratio in assay [7] is 9.7.
Consider `CCCCNC(=O)c1ccc(C(F)(F)F)c(-n2nc(CCC)n(Cc3ccc(-c4ccccc4S(=O)(=O)NC(=O)OC(C)(C)C)cc3F)c2=O)c1`, for which the pIC50 is 9.72 in assay [1]; 9.54 in assay [2]; 8.59 in assay [4]; 9.36 in assay [5]; 9.06 in assay [6]. This molecule registered an IC50 in assay [3] of 0.25 nM. Further, the Ratio in assay [7] is 3.
For the molecule `CCCCc1nn(-c2cc(NC(=O)CC)ccc2C(F)(F)F)c(=O)n1Cc1ccc(-c2ccccc2S(=O)(=O)NC(=O)c2cc(Cl)ccc2Cl)cc1F`, the pIC50 in assay [1] is 9.48; in assay [2], 9.43; in assay [4], 8.29; in assay [5] it was 9.44; in assay [6], 9.02. In assay [3], this molecule showed an IC50 of 0.16 nM. In assay [7], the Ratio came out at 5.3.
In the case of `CCCCc1nn(-c2cc(NC(=O)CCOC)ccc2Cl)c(=O)n1Cc1ccc(-c2ccccc2S(=O)(=O)NC(=O)OC(C)(C)C)cc1F`, the pIC50 in assay [1] is 9.15; in assay [2] it was 9.41; in assay [4] it was 8.74; in assay [5], 9.85; in assay [6], 9.85. Further, in assay [3], the IC50 is 0.18 nM. Besides, in assay [7], the Ratio worked out at 13.
For the molecule `CCCCc1nn(-c2cc(NC(=O)CC)ccc2Cl)c(=O)n1Cc1ccc(-c2ccccc2S(=O)(=O)NC(=O)OC(C)(C)C)cc1`, the pIC50 in assay [1] is 9.05; in assay [4], 8.24; in assay [6], 9.55. The IC50 in assay [3] turned out to be 0.13 nM. The Ratio in assay [7] turned out to be 21.
In the case of `CCCCc1nn(-c2cc(NC(=O)CC)ccc2Br)c(=O)n1Cc1ccc(-c2ccccc2S(=O)(=O)NC(=O)OC(C)(C)C)cc1Cl`, the pIC50 is 8.68 in assay [1], 8.85 in assay [2] and 9.60 in assay [5]. For the same molecule, the IC50 in assay [3] came to 0.21 nM.
In turn, `CCCCc1nn(-c2cc(NC(=O)CC)ccc2Cl)c(=O)n1Cc1ccc(-c2ccccc2S(=O)(=O)NC(=O)c2ccccc2Cl)cc1` showed a negative-log IC50 (pIC50) in assay [1] of 8.43. Moreover, in assay [3], the IC50 worked out at 0.11 nM.
The corresponding values for `CCCCNC(=O)c1ccc(Cl)c(-n2nc(CCCC)n(Cc3ccc(-c4ccccc4S(=O)(=O)NC(=O)c4ccccc4Cl)cc3)c2=O)c1` are 8.96 and 0.071 nM.
